For assay [1], the target named is T1, BetP (Corynebacterium glutamicum, UniProt P54582, G153D).
T1 sequence (P54582 1-595 G153D): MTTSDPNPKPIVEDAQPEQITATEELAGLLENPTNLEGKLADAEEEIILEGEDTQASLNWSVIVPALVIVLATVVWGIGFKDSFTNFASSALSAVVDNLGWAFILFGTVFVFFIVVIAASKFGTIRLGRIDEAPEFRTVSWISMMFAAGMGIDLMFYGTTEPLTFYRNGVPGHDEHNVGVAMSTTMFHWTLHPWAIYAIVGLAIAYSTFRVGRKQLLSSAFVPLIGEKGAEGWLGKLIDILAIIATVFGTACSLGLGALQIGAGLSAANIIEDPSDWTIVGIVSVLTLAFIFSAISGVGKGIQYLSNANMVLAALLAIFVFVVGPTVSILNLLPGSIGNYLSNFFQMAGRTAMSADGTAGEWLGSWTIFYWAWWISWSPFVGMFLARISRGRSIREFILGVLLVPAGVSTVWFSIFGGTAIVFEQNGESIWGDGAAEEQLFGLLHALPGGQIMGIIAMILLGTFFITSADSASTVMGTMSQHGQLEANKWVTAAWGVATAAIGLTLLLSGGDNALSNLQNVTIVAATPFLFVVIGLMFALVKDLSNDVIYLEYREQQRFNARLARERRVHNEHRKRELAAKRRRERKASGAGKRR
Nature of the assay: tryptophan fluorescence titration, proteoliposomes. Format: binding. An outline of the steps:
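Strep-tagged BetP-G153D was expressed in E. coli, affinity-purified in DDM, and reconstituted into E. coli polar-lipid liposomes (lipid/protein 10:1 w/w, 250 mM KPi pH 7.5), used at 100 μg/ml protein. Substrate was 0.1–16 mM with 100 mM NaCl at pH 7.5, or 0.8–30 mM (pH 5.5) or 0.8–100 mM (pH 7.5) without NaCl. Excitation 295 nm; emission at 340 nm, eight readings averaged. Mean and SD were fitted for the binding constant.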

Assay [2] deals with BetP (Corynebacterium glutamicum, UniProt P54582). The assay is described as follows: […]-betaine uptake in E. coli MKH13 expressing BetP. The settings on record: 250 μM [14C]-betaine, NaCl titration, pH 7.5, 800 mOsmol/kg, 37 °C; labelled compound. The assay is classed as cell-based.
BetP (Corynebacterium glutamicum, UniProt P54582), sequence (P54582 whole entry): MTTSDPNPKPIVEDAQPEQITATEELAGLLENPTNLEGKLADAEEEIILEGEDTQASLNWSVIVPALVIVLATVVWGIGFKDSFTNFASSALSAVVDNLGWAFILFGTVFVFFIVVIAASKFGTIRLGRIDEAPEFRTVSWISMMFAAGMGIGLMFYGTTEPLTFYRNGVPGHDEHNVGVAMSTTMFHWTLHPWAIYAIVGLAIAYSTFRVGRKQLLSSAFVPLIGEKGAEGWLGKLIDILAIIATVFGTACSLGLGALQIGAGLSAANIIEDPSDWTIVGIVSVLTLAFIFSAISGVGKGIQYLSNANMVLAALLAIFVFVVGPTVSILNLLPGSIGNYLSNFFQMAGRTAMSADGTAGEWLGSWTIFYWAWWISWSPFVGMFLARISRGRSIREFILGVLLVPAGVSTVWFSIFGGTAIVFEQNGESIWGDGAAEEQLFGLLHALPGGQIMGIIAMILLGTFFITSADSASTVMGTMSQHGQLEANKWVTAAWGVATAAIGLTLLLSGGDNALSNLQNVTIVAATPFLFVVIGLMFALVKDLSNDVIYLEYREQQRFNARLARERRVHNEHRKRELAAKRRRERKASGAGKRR

For the compound `C[N+](C)(C)CCO` [Choline], on BetP [1], the affinity, expressed as Kd, was 1.15 ± 0.09 mM.

Turning to `C[N+](C)(C)CC(=O)[O-]` [[14C]-betaine], the “[14C]-betaine uptake in E. coli MKH13 expressing BetP” value at BetP [2] is on record as “cells expressing BetP WT or the mutant N309A”.

These data come from paper PMC4745115 (Nature communications, 2014).
